For 167 variants, self-cleavage results are on record in the RNAGym collection of RNA variant scans (doi:10.1002/anie.201605470).

B1: Osa-1-4 twister ribozyme (parent)
chain: CCGCCUAACACUGCCAAUGCCGGUCCCAAGCCCGGAUAAAAGUGGAGGGGGCGG

The variants in the series derive from B1. Put plainly: self-cleavage, relative activity (ratio to wild type); higher = more cleavage; co-transcriptional. The method, boiled down:
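A DNA template was synthesised for a 54-nucleotide twister ribozyme from Oryza sativa, with 97 % wild-type base and 1 % of each other base at each of the 48 positions downstream of the cleavage site. The ribozyme cleaved itself co-transcriptionally during 2 h of in vitro transcription at 37 °C. Reverse transcription with a template-switching oligonucleotide, PCR amplification and deep sequencing followed, and cleavage status came from reads with or without upstream sequence. Relative activity is the fraction cleaved normalised to wild type.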
Regarding C14G C33A, the self-cleavage was found to be 0.04.
Then C14G C33G, with 0.05; and C14G G34A, with 0.13; and C14G G34C, with 0.09.
As to C14G G34U, the self-cleavage was determined as 0.06.
Then C15A G47U, with 0.06; and C15A G47A, with 0.06; and C15A G47C, with 0.04.
Then C15A G49U, with 0.05; and C15A G49A, with 0.05; and C15A G49C, with 0.04.
Then C15A G23U, with 0.05; and C15A G23A, with 0.08; and C15A G23C, with 0.03.
In the case of C14G G44C, the self-cleavage came to 0.07.
On to C14G G44U, for which the self-cleavage is 0.08.
Then C14G G44A, with 0.23.
Take C15A C9A: the self-cleavage worked out at 0.14.
Then C15A C9U, with 0.19.
Under C15A C9G stands 0.14; under C14U C33A, 0.04.
Then C14U C33G, with 0.03; and C14U C33U, with 0.08.
On to C14U C26U, for which the self-cleavage amounted to 0.11.
Under C14U C26G stands 0.07; under C14U C26A, 0.03; under C15A C26A, 0.05.
Under C15A C26G stands 0.06.
Under C15A C26U stands 0.12; under C14G U37C, 0.19.
Consider C14G U37G, for which the self-cleavage turned out to be 0.25.
Then C14G U37A, with 0.27.
Under C15A C27U stands 0.07; under C15A C27G, 0.04; under C15A C27A, 0.16.
Then C15A U12A, with 0.11.
As for C15A U12C, the self-cleavage turned out to be 0.07.
On to C15A U12G, for which the self-cleavage came to 0.15.
Under C14G G51U stands 0.04; under C14G G51A, 0.08.
Then C14G G51C, with 0.04; and C15G G19U, with 0.7; and C15G G19A, with 0.95.
As for C15G G19C, the self-cleavage worked out at 0.74.
Then C15A G48C, with 0.04; and C15A G48A, with 0.05.
C15A G48U: the self-cleavage turned out to be 0.04.
Under C15G G22C stands 0.06.
Under C15G G22A stands 0.16.
In the case of C15G G22U, the self-cleavage turned out to be 0.09.
Then C14G U12A, with 0.09; and C14G U12C, with 0.09.
Then C14G U12G, with 0.06; and C14U G50A, with 0.35; and C14U G50C, with 0.1.
Then C14U G50U, with 0.18; and C14U G30C, with 0.03.
In the case of C14U G30A, the self-cleavage was found to be 0.79.
Under C14U G30U stands 0.03.
Then C15G C26U, with 0.11; and C15G C26A, with 0.04; and C15G C26G, with 0.11.
Under C14G G42C stands 0.06; under C14G G42U, 0.02; under C14G G42A, 0.09.
For C14U G13A, the self-cleavage was found to be 0.03.
Under C14U G13C stands 0.02; under C14U G13U, 0.02.
Under C15G C25G stands 0.07.
Then C15G C25U, with 0.12; and C15G C25A, with 0.05.
For C14U G53U, the self-cleavage came out at 0.09.
Consider C14U G53A, for which the self-cleavage amounted to 0.11.
Under C14U G53C stands 0.05; under C14U C52G, 0.28.
Under C14U C52U stands 0.52; under C14U C52A, 0.21; under C14G U43G, 0.06.
Then C14G U43A, with 0.09; and C14G U43C, with 0.07.
Consider C15A G54U, for which the self-cleavage was determined as 0.43.
Under C15A G54C stands 0.11.
Under C15A G54A stands 0.19; under C14U C31A, 0.03; under C14U C31G, 0.06.
Under C14U C31U stands 0.06; under C15G G13C, 0.02.
With C15G G13U, the self-cleavage was determined as 0.02.
Under C15G G13A stands 0.05; under C15G C21G, 0.05; under C15G C21A, 0.11.
Under C15G C21U stands 0.42; under C14U G23U, 0.03.
Then C14U G23A, with 0.06.
Consider C14U G23C, for which the self-cleavage stood at 0.04.
C15G G30A: the self-cleavage was 0.03.
Under C14G G48A stands 0.03; under C14G G48U, 0.03; under C14G G48C, 0.04.
Under C15G C52A stands 0.21; under C15G C52G, 0.31.
Under C15G C52U stands 0.48.
Take C15A G44U: the self-cleavage amounted to 0.19.
Under C15A G44A stands 0.11; under C15A G44C, 0.33; under C14U G42A, 0.09.
On to C14U G42U, for which the self-cleavage turned out to be 0.03.
Then C14U G42C, with 0.06.
On to C15A C21G, for which the self-cleavage amounted to 0.07.
Under C15A C21U stands 0.46; under C15A C21A, 0.15; under C14G G54A, 0.1.
For C14G G54U, the self-cleavage amounted to 0.3.
As to C14G G54C, the self-cleavage amounted to 0.06.
Under C15A G22C stands 0.03; under C15A G22A, 0.2.
Then C15A G22U, with 0.09; and C14U C27U, with 0.06; and C14U C27G, with 0.06.
Then C14U C27A, with 0.05; and C14G G19C, with 0.04.
C14G G19A: the self-cleavage was found to be 0.24.
Under C14G G19U stands 0.08; under C14G G23U, 0.03; under C14G G23C, 0.04.
Consider C14G G23A, for which the self-cleavage is 0.08.
With C14G C31A, the self-cleavage was determined as 0.02.
Take C14G C31G: the self-cleavage came to 0.15.
C14G C31U: the self-cleavage is 0.05.
In the case of C15A C32U, the self-cleavage turned out to be 0.07.
Then C15A C32A, with 0.08; and C15A C32G, with 0.07; and C15A C52A, with 0.23.
Then C15A C52U, with 0.57.
As for C15A C52G, the self-cleavage was found to be 0.32.
Then C14G C32U, with 0.04.
Then C14G C32G, with 0.08; and C14G C32A, with 0.03.
With C14G G49U, the self-cleavage worked out at 0.03.
Then C14G G49A, with 0.04; and C14G G49C, with 0.03; and C14G G35A, with 0.07.
Under C14G G35U stands 0.06; under C14G G35C, 0.04; under C15A C20U, 0.65.
Then C15A C20G, with 0.06; and C15A C20A, with 0.52.
Turning to C14U C15G, the self-cleavage stood at 0.07.
Then C14U C15U, with 0.09.
Then C14U C15A, with 0.08; and C15G, with 0.54; and C15A, with 0.61.
Under C14U C21A stands 0.12; under C14U C21G, 0.06.
For the variant C14U C21U, the self-cleavage came to 0.39.
Then C15G C32G, with 0.12; and C15G C32U, with 0.07; and C15G C32A, with 0.05.
Under C14U G51C stands 0.04.
Then C14U G51A, with 0.12.
For the variant C14U G51U, the self-cleavage was 0.05.
Under C15A C33G stands 0.03; under C15A C33U, 0.09.
Then C15A C33A, with 0.07; and C15A C25G, with 0.04.
Then C15A C25U, with 0.08; and C15A C25A, with 0.07.
